These results are taken from ChEMBL document CHEMBL1153444, “Discovery of dual inhibitors targeting both HIV-1 capsid and human cyclophilin A to inhibit the assembly and uncoating of the viral capsid” (Bioorg Med Chem, 2009).

pEC50, pIC50, pKd: −log10 of the molar value. Activity calls are given as the source filed them. The rule behind the calls is not given here.

For series [1], the system named is Simian immunodeficiency virus. Description: Antiviral activity against SIV in human CEM cells assessed as inhibition of virus-induced cytopathogenicity. The note with it: Simian immunodeficiency virus, CCRF-CEM; read-out: EC50. It counts as functional, organism-based, CCRF-CEM. In a few lines: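 SIV syncytium assay in CEM174 cells (2 × 10⁵ cells/ml) infected with 100 TCID₅₀ SIV per well alongside serial compound dilutions. Cultures were kept 5 days at 37 °C in humidified 5% CO₂, then giant-cell formation was scored microscopically. EC₅₀ is the concentration protecting cells from SIV cytopathogenicity by 50%.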
Background: Protection from cytopathic effect is a common read-out in antiviral testing.

Series [2] is described as follows: Cytotoxicity against human CEM cells. It counts as cell-based. The note with it: CEM cells (CCRF-CEM), read-out: TC50 (the source's name).
A short description of series [3]: Therapeutic index, TC50 for human CEM cells to EC50 for SIV. It counts as cell-based, CCRF-CEM.
For series [4], the target named is Structural capsid protein (Human immunodeficiency virus 1) (UniProt Q76129). Nature of the series: Binding affinity to HIV1 capsid assessed as assembly rate per minute by ultraviolet spectrophotometry assay. The essentials: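 Turbidity was read at 350 nm every 10 s after a short equilibration delay. Assembly rate (mOD/min) was taken from the initial slope of absorbance versus time.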

In series [5] the target is T1, Peptidyl-prolyl cis-trans isomerase A (Homo sapiens, UniProt P62937). Nature of the series: Binding affinity to human cyclophilin A by intrinsic tryptophan fluorescence titration assay. The note with it: for pKd: read-out: Kd. The essentials:
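CypA intrinsic tryptophan fluorescence titration in 20 mM Tris–HCl, 100 mM NaCl, pH 7.4, at 25 °C, with compounds from 10 mM DMSO stocks. Excitation was 280 nm and emission was read at 340 nm. Kd was obtained by fitting intensity against final compound concentration to F₀/F = 1 + Ka·C.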

Series [6] has as its target T1, Peptidyl-prolyl cis-trans isomerase A. Nature of the series: Inhibition of human cyclophilin A at 6 degC. In a few lines: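 PPIase assay at 6 °C in 50 mM HEPES, 100 mM NaCl, using Suc-AAPF-pNA substrate (3 mM stock in THF with 480 mM LiCl). A390 was recorded for 20 s after about a 6 s mixing delay. Cis–trans rate constants came from nonlinear least-squares fits to an integrated first-order equation, and IC₅₀ was calculated from these.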

Series [7] has as its target Protease (Human immunodeficiency virus 1) (UniProt Q9YQ12). Nature of the series: Inhibition of HIV1 protease. The essentials: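 HIV-1 protease was preincubated with inhibitor (DMSO) for 20 min at room temperature in 0.1 M MES, 0.2 M NaCl, 5 mM EDTA, pH 5.5. The reaction was started with substrate Lys-Ala-Arg-Val-Leu-Phe(NO₂)-Glu-Ala-Met, and hydrolysis was followed as the A280 decrease over 40 min. Inhibition ratio was taken from Ai/A₀, with and without inhibitor.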

The target of series [8] is Human immunodeficiency virus type 1 integrase (Human immunodeficiency virus 1) (UniProt Q7ZJM1). Description: Inhibition of HIV1 integrase at 20 uM. The arrangement: scale not given: the % may be the effect or the level left. The essentials: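 Recombinant HIV-1 integrase (E. coli) was preincubated with compound for 30 min. It was then incubated for 30 min at 37 °C on plate-immobilized donor duplex in Tris–HCl pH 7.8, 25 mM NaCl, 7.5 mM MgCl₂, 5 mM β-mercaptoethanol and BSA. Biotinylated target duplex was added for 1 h at 37 °C. Integration products were detected by pNPP phosphatase read-out at A405, and inhibition was taken as the decrease in final absorbance.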
Human immunodeficiency virus type 1 integrase (Human immunodeficiency virus 1), sequence (Q7ZJM1 as listed by the source): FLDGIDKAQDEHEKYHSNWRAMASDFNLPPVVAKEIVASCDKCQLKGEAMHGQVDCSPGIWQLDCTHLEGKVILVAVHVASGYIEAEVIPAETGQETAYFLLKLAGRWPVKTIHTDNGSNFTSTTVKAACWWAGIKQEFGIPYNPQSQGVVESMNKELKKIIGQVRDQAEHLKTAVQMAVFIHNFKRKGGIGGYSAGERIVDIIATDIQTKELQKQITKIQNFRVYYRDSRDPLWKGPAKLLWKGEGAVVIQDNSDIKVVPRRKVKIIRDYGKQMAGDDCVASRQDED

T1 sequence (P62937 whole entry): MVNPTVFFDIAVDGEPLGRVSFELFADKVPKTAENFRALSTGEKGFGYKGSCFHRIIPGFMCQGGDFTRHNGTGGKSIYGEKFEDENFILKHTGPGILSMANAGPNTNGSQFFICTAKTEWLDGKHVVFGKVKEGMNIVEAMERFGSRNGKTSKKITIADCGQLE
Protease (Human immunodeficiency virus 1), sequence (Q9YQ12 as listed by the source): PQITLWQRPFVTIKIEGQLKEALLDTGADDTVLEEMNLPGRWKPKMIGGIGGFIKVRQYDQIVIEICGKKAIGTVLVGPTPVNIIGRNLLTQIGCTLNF
Structural capsid protein (Human immunodeficiency virus 1), sequence (Q76129 as listed by the source): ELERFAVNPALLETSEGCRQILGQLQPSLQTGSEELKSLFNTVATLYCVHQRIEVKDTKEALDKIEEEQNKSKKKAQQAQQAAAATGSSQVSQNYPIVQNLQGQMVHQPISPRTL

As for `Cc1ccc(NC(=S)Nc2ccc(S(=O)(=O)Nc3nccs3)cc2)cc1`, the pEC50 in series [1] is 5.66. For the same compound, the CC50 in series [2] is 20.9 µM. In addition, the selectivity ratio in series [3] amounted to 9. For the same compound, the Activity (milli optical density/minute) in series [4] worked out at 59. The pKd in series [5] is 4.11. The compound further showed a pIC50 in series [6] of 6.35.
Take `CCN(CC)c1nc(C)c([N+](=O)[O-])c(NCCNC(=S)Nc2cccc(Br)c2)n1`: the pEC50 in series [1] is 5.13. Moreover, the CC50 in series [2] came out at 26.2 µM. In addition, in series [3], the selectivity ratio amounted to 4. The Activity (milli optical density/minute) in series [4] is 88.1. In addition, the pKd in series [5] is 4.10. Besides, in series [6], the pIC50 is 6.09.
In the case of `Cc1ccc(NC(=S)Nc2ccc(S(=O)(=O)Nc3nccs3)cc2)cc1Cl`, in series [1], the pEC50 was 4.97. The CC50 in series [2] worked out at 37 µM. Further, the selectivity ratio in series [3] is 3. Moreover, the Activity (milli optical density/minute) in series [4] was 27.4. The pKd in series [5] is 4.29. Besides, the negative logarithm of the IC50 (pIC50) in series [6] is 6.80.
In the case of `Cc1cc(NS(=O)(=O)c2ccc(NC(=S)Nc3ccccc3C)cc2)no1`, in series [1], the pEC50 is 5.21. Besides, the CC50 in series [2] came to 48.4 µM. Besides, the selectivity ratio in series [3] was found to be 8. Besides, the Activity (milli optical density/minute) in series [4] is 64.8. Further, the pKd in series [5] was 3.93. In addition, in series [6], the pIC50 is 6.22.
`Cc1cc(NS(=O)(=O)c2ccc(NC(=S)Nc3cccc(F)c3)cc2)no1`: the pEC50 in series [1] is 4.94. In series [2], the CC50 was 88 µM. In addition, in series [3], the selectivity ratio was 8. The Activity (milli optical density/minute) in series [4] is 76.2. Further, the pKd in series [5] is 3.89. Moreover, the pIC50 in series [6] is 6.42.
As for `Cc1cc(NS(=O)(=O)c2ccc(NC(=S)Nc3cccc(Br)c3)cc2)no1`, the pEC50 in series [1] was 6.05. In series [2], the CC50 stood at 58.7 µM. The selectivity ratio in series [3] was determined as 66. Also, in series [4], the Activity (milli optical density/minute) turned out to be 31.2. Further, the negative-log Kd (pKd) in series [5] was 4.05. This compound also had a pIC50 in series [6] of 6.35.
With `Cc1cc(NS(=O)(=O)c2ccc(NC(=S)Nc3ccccc3)cc2)no1`, the pEC50 in series [1] was 5.12. In series [2], the CC50 is 49.7 µM. For the same compound, the selectivity ratio in series [3] came to 7. Moreover, the Activity (milli optical density/minute) in series [4] worked out at 39.2. Moreover, the pKd in series [5] is 4.06. In series [6], this compound showed a pIC50 of 6.24.
`O=S(=O)(Nc1nccs1)c1ccc(NC(=S)Nc2ccc(Cl)cc2)cc1`: in series [1], the pEC50 is 5.24. The CC50 in series [2] amounted to 19.1 µM. The selectivity ratio in series [3] is 3. Besides, in series [4], the Activity (milli optical density/minute) worked out at 52.5. For the same compound, in series [5], the pKd is 4.29. This compound also had a pIC50 in series [6] of 6.89. Besides, the result in series [7] was inactive. Besides, the Activity in series [8] is less than 20%.
As to `Cc1cc(NS(=O)(=O)c2ccc(NC(=S)Nc3ccc(F)cc3)cc2)no1`, in series [1], the pEC50 is 5.16. Further, in series [2], the CC50 was 75.4 µM. For the same compound, the selectivity ratio in series [3] came out at 11. Also, in series [4], the Activity (milli optical density/minute) is 73.8. For the same compound, the pKd in series [5] was 3.96. In series [6], this compound showed a pIC50 of 6.46.
Take `CCN(CC)c1nc(C)c([N+](=O)[O-])c(NCCNC(=S)Nc2ccc(C)c(Cl)c2)n1`: the pEC50 in series [1] is 5.20. For the same compound, the CC50 in series [2] came out at 44.2 µM. For the same compound, in series [3], the selectivity ratio came to 7. In addition, the Activity (milli optical density/minute) in series [4] is 91. Moreover, the pKd in series [5] is 4.13. Besides, the pIC50 in series [6] is 6.13.
Turning to `Cc1ccccc1NC(=S)Nc1ccc2c(c1)C(=O)OC2`, in series [1], the pEC50 was 5.55. The CC50 in series [2] was 46.9 µM. The selectivity ratio in series [3] amounted to 17. Moreover, the Activity (milli optical density/minute) in series [4] was 65.7. Moreover, the Kd result in series [5] was “Not Active”. For the same compound, the result in series [7] was inactive. This compound also had an Activity in series [8] of less than 20%.
Consider `O=C1OCc2ccc(NC(=S)Nc3cc(F)cc(F)c3)cc21`, for which the pEC50 in series [1] was 5.21. Also, the CC50 in series [2] stood at 69.1 µM. In series [3], the selectivity ratio was found to be 11. In series [4], the Activity (milli optical density/minute) came out at 63.6. In addition, the pKd in series [5] is 3.29. The result in series [7] was inactive. The compound also showed an Activity in series [8] of less than 20%.

The term pEC50 denotes the negative decadic logarithm of the EC50, by convention in mol/L. By pKd is commonly meant the negative decadic logarithm of the Kd, by convention in mol/L. A word on the pIC50: it is −log10 of the IC50, conventionally taken in molar units.
